Results gathered from unrelated publications.
Compare with care: the assays were run in different laboratories.
DPP4: Dipeptidyl peptidase 4 (DPP4, Homo sapiens, UniProt P27487)
ENAH: Protein enabled homolog (ENAH, UniProt Q8N8S7)
SRC: Proto-oncogene tyrosine-protein kinase Src (SRC, Homo sapiens, UniProt P12931)

SMILES | target | assay | setting | measurement | result
CC(C)[C@H](N)C(=O)N1CCC[C@H]1C(=O)N[C@H](C(=O)N1CCC[C@H]1C(=O)N[C@@H](CCCNC(=N)N)C(=O)O)C(C)C | DPP4 | enzyme activity, inhibitor, absorbance | pH 8 | IC50 | 118 µM
CC(=O)N[C@@H](Cc1ccccc1Cl)C(=O)N1CCC[C@H]1C(=O)N1CCC[C@H]1C(=O)N1CCC[C@H]1C(=O)N1CCC[C@H]1C(=O)N[C@H](C(=O)N[C@@H](CCC(=O)O)C(=O)N[C@@H](CC(=O)O)C(=O)N[C@@H](CCC(=O)O)C(=O)N[C@@H](CC(C)C)C(N)=O)[C@@H](C)O | ENAH | binding, fluorescence |  | Kd | 1.25 µM
CC(C)[C@H](N)C(=O)N1CCC[C@H]1C(=O)N[C@H](C(=O)N1CCC[C@H]1C(=O)N[C@@H](CC(N)=O)C(=O)O)C(C)C | DPP4 | enzyme activity, inhibitor, absorbance | pH 8 | IC50 | 88.7 µM
O=C1C=CC(=O)N1CCCCCCCCCCCCCCCCCCN1CCCCC1 | Acetylcholinesterase (ACHE, Homo sapiens, UniProt P22303) | enzyme activity, inhibitor |  | Ki | 20.4 µM
CC(C)[C@H](N)C(=O)N1CCC[C@H]1C(=O)N[C@H](C(=O)N1CCC[C@H]1C(=O)N[C@@H](Cc1c[nH]c2ccccc12)C(=O)O)C(C)C | DPP4 | enzyme activity, inhibitor, absorbance | pH 8 | IC50 | 92.1 µM
NC(=S)c1cn(C2OC(CO)C(O)C2O)c2ncnc(N)c12 (stereo not drawn) | Activin receptor type-1 (ACVR1, Homo sapiens, UniProt Q04771) | thermal stability, DSF |  | Kd | < 1 µM
CC(=O)N[C@@H](Cc1ccccc1Cl)C(=O)N1CCC[C@H]1C(=O)N1CCC[C@H]1C(=O)N1CCC[C@H]1C(=O)N1CCC[C@H]1C(=O)N[C@H](C(=O)N[C@@H](CCC(=O)O)C(=O)N[C@@H](CC(=O)O)C(=O)N[C@@H](CC(=O)O)C(=O)N[C@@H](CC(C)C)C(N)=O)[C@@H](C)O | ENAH | binding, fluorescence |  | Kd | 3.8 µM
Cn1cc(-c2cc(F)cc(N3CCn4c(cc5c4CCCC5)C3=O)c2CO)cc(Nc2ccc(N3CCN(C4COC4)CC3)cn2)c1=O | SRC | enzyme activity, inhibitor, FRET |  | Ki | 0.254 µM
c1ccc(Nc2cccc3ccccc23)cc1 | lush (Drosophila melanogaster, UniProt O02372) | binding |  | Kd | 0.65 µM
CC(C)[C@H](N)C(=O)N1CCC[C@H]1C(=O)N[C@H](C(=O)N1CCC[C@H]1C(=O)N[C@@H](CCC(=O)O)C(=O)O)C(C)C | DPP4 | enzyme activity, inhibitor, absorbance | pH 8 | IC50 | 83.4 µM
CC[C@H]1NC(=O)[C@@H]2CSC(=N2)[C@H](Cc2ccccc2)N(C)C(=O)[C@@H]2CCCN2C(=O)[C@H](C(C)C)N(C)C(=O)[C@H](Cc2ccccc2)OC(=O)[C@H](C)[C@@H](C)NC(=O)[C@@H]([C@@H](C)O)NC(=O)[C@@H](CC(C)C)N(C)C(=O)[C@@H]2CSC1=N2 | DPP4 | enzyme activity, inhibitor |  | IC50 | 245 µM
CC(=O)N[C@@H](Cc1ccccc1Cl)C(=O)N1CCC[C@H]1C(=O)N1CCC[C@H]1C(=O)N1CCC[C@H]1C(=O)N1CCC[C@H]1C(=O)O | ENAH | binding, fluorescence |  | Kd | 9.9 µM
CC(=O)P(=O)(O)OCCc1cn([C@H](Cc2ccccc2)C(=O)O)nn1 | 1-deoxy-D-xylulose-5-phosphate synthase (dxs, Escherichia coli, UniProt P77488) | enzyme activity, inhibitor | with preincubation | Ki | 0.09 µM
CC(=O)N[C@@H](CO)C(=O)N[C@@H](Cc1ccccc1)C(=O)N[C@@H](CCC(=O)O)C(=O)N[C@@H](Cc1ccccc1Cl)C(=O)N1CCC[C@H]1C(=O)N1CCC[C@H]1C(=O)N1CCC[C@H]1C(=O)N1CCC[C@H]1C(=O)N[C@H](C(=O)N[C@@H](CCC(=O)O)C(=O)N[C@@H](CC(=O)O)C(=O)N[C@@H](CCC(=O)O)C(=O)N[C@@H](CC(C)C)C(N)=O)[C@@H](C)O | ENAH | binding, fluorescence |  | Kd | 0.79 µM
Cn1cc(-c2cccc(N3CCc4c(sc5c4CC(C)(C)C5)C3=O)c2CO)cc(Nc2ccncn2)c1=O | SRC | enzyme activity, inhibitor, FRET |  | Ki | > 3.33 µM
